Experimental data pooled from the literature.
Each line is one published result; the experiments were not run side by side.
Organism: Bacillus subtilis
Observed: microbial growth

O=C(O)c1ccc(-n2cc(/C=N/N(c3ccccc3)c3ccccc3)c(-c3ccc(F)cc3)n2)cc1  MIC (ATCC6623): 1.56 µg/mL
CC1(C)CCC(C)(C)c2cc(C(=O)Nc3ccc(C(=O)O)cc3)ccc21  MIC (broth dilution; 24 h): 50 to 100 µM
O=C(O)CN1C(=O)/C(=C/c2c3ccccc3c(-c3ccc(N(c4ccccc4)c4ccccc4)cc3)c3ccccc23)NC1=S  MIC (broth dilution; ATCC6633): > 1000 µg/mL
Cc1cc(/C=C2\Sc3ccccc3N2CCCN2CCCCC2)c2ccccc2[n+]1C.[I-]  MIC (broth dilution; 168): 8 µg/mL
CN[C@H](CC(C)C)C(=O)N[C@H]1C(=O)N[C@@H](CC(N)=O)C(=O)N[C@H]2C(=O)N[C@H]3C(=O)N[C@H](C(=O)N[C@H](C(=O)O)c4cc(O)cc(O)c4-c4cc3ccc4O)[C@H](O)c3ccc(c(Cl)c3)Oc3cc2cc(c3O[C@@H]2O[C@H](CO)[C@@H](O)[C@H](O)[C@H]2O[C@H]2C[C@](C)(N)[C@H](O)[C@H](C)O2)Oc2ccc(cc2Cl)[C@H]1O  MIC (broth dilution; BS01): 0.13 µg/mL
O=C(O)c1cn(C2CC2)c2cc(N3CCNCC3)c(F)cc2c1=O  MIC: 1.6 µg/mL
O=C(O)c1ccc(-n2cc(/C=N/Nc3cccc(Br)c3)c(-c3ccc(F)cc3)n2)cc1  MIC (ATCC6623): 12.5 µg/mL
CCCCCCCCCCCCOC(=O)c1cc(O)c(O)c(O)c1  MIC (broth dilution; ATCC6633): 25 to 50 µM
CCCCCC/C=C\CCCCCCCCCc1cc(O)cc(O)c1  MIC (broth dilution; 168): > 64 µg/mL
CC1=NN(CNc2ccc(C(=O)O)cc2)C(=O)C1=NNn1c(-c2ccccc2)nc2ccccc2c1=O  MIC (broth dilution; 24 h): 50.5 µM
CCCCC[P+](/C=C(/c1ccccc1)c1cc(Cl)ccc1O)(CCCCC)CCCCC  MIC (21 h): ~2 µM
O=C(O)c1ccc(-n2cc(/C=N/Nc3cc(F)ccc3F)c(-c3cccc(F)c3)n2)cc1  MIC (ATCC6623): 6.25 µg/mL
CO[C@H]1/C=C/O[C@@]2(C)Oc3c(C)c(O)c4c(O)c(c(/C=N/N5CCN(C)CC5)c(O)c4c3C2=O)NC(=O)/C(C)=C\C=C\[C@H](C)[C@H](O)[C@@H](C)[C@@H](O)[C@@H](C)[C@H](OC(C)=O)[C@@H]1C  MIC (broth dilution; 168): 4 µg/mL
CN(C)[C@@H]1C(O)=C(C(N)=O)C(=O)[C@@]2(O)C(O)=C3C(=O)c4c(O)cccc4[C@@](C)(O)[C@H]3C[C@@H]12  MIC (ATCC6633): 2 µg/mL
O=C(O)c1ccc(-n2cc(/C=N/Nc3cccc(Br)c3)c(-c3cccc(F)c3)n2)cc1  MIC (ATCC6623): 12.5 µg/mL
CC1=NN(CNc2ccccn2)C(=O)C1=NNn1c(-c2ccccc2)nc2ccccc2c1=O  MIC (broth dilution; 24 h): 55.2 µM
O=C1NC(=S)S/C1=C\c1ccc(-c2ccc(N(c3ccccc3)c3ccccc3)cc2)c2ccccc12  MIC (broth dilution; ATCC6633): 1000 µg/mL
NC[C@H]1O[C@H](O[C@H]2[C@H](O)[C@@H](O[C@H]3O[C@H](CO)[C@@H](O)[C@H](N)[C@H]3O)[C@H](N)C[C@@H]2N)[C@H](O)[C@@H](O)[C@@H]1O  MIC: 2 to 4 µg/mL
C[n+]1c(/C=C/c2c[nH]c3ccccc23)cc(/C=C2\Sc3ccccc3N2CCCN2CCOCC2)c2ccccc21.[I-]  MIC (broth dilution; 168): 8 µg/mL
Cc1ccc(NCc2ccc(Oc3ccccn3)cc2)cc1  MIC: 1.8 µg/mL
